Assay results from different studies.
Protocols differ between the studies behind these lines.
Target: Myosin light chain kinase 2, skeletal/cardiac muscle (MYLK2, Homo sapiens, UniProt Q9H1R3)

SMILES	test	setting	quantity	value
COc1cc2ncnc(Nc3ccc(Oc4ccccc4)c(C)c3C)c2cc1OC	enzyme activity, inhibitor	1 µM	inhibition	-5%
C=CC(=O)Nc1cc(Nc2nccc(Nc3cc(Cl)c(F)cc3C(C)(C)O)n2)c(OC)cc1N1CC[C@@H](N(C)C)C1	enzyme activity, inhibitor	1 µM	inhibition	-9%
CNC(=O)c1cc(Oc2ccc(NC(=O)Nc3ccc(Cl)c(C(F)(F)F)c3)cc2)ccn1	enzyme activity, inhibitor	10 µM	inhibition	16%
O=C1c2ccccc2-c2n[nH]c3cccc1c23	enzyme activity, inhibitor	0.5 µM	activity vs control	22.2%
CCCOc1ccc(OC)c(F)c1C(=O)c1ccc(C(=O)N[C@@H]2CNC[C@H]2NC(=O)c2ccc3[nH]ncc3c2)cc1	enzyme activity, inhibitor	10 µM	remaining activity	76%
O=C(Nc1cnn(-c2csc(C(=O)NC3COC3)c2)c1)Nc1c(F)cccc1Cl	enzyme activity, inhibitor	5 µM	remaining activity	83.5%
CCN(CC)CCNC(=O)c1c(C)[nH]c(/C=C2\C(=O)Nc3ccc(F)cc32)c1C	enzyme activity, inhibitor	0.3 µM	inhibition	37%
CCS(=O)(=O)c1cc2cc(C[C@](O)(CC(C)(C)c3ccc(F)cc3C(N)=O)C(F)(F)F)[nH]c2cn1	cell-free assay, competition with immobilised ligand	1 µM	remaining binding	98%
O=C(Nc1cnn(-c2csc(C(=O)NC3COC3)c2)c1)Nc1ccccc1Cl	enzyme activity, inhibitor	5 µM	remaining activity	89.9%
Cc1nc(Cc2cccc(C(F)(F)F)c2)sc1-c1ccc(C(N)=O)nc1	cell-free assay, competition with immobilised ligand	1 µM	remaining binding	77%
Clc1ccc(Nc2nnc(Cc3ccncc3)c3ccccc23)cc1	cell-free assay	0.5 µM	remaining signal	103%
C[C@H](c1ccnc(Nc2nc3ccc(-c4cc(N(C)C)ncn4)cc3[nH]2)c1)N1CCN(C(=O)CC(F)(F)F)CC1	cell-free assay, competition with immobilised ligand	0.1 µM	remaining binding	92%
Cc1ccc(C(=O)Nc2ccc(CN3CCN(C)CC3)c(C(F)(F)F)c2)cc1C#Cc1cnc2cccnn12	enzyme activity, inhibitor	23.5 nM	remaining activity	100%
NS(=O)(=O)c1cc(NC(=O)C2(c3ccccc3Cl)CC2)ccc1Oc1cccc(Cl)c1	cell-free assay, competition with immobilised ligand	1 µM	remaining binding	73%
CC(C)(C)c1nc2c(s1)c1nc(N)ncc1c1ccc(NS(=O)(=O)c3c(F)cccc3F)c(F)c12	enzyme activity, inhibitor, radiometric	1 µM	remaining activity	113%
O=C(NCc1ncc(C(F)(F)F)cc1Cl)c1ccc2c(c1)C1(CCS(=O)(=O)CC1)[C@H](C1CC1)N2S(=O)(=O)c1ccc(F)cc1	cell-free assay, competition with immobilised ligand	1 µM	remaining binding	100%
Nc1ncnc2occ(-c3ccc(NC(=O)Nc4cc(C(F)(F)F)ccc4F)cc3)c12	enzyme activity, inhibitor	20 µM	remaining activity	1.4%
COc1cc2c(N3CCN(C(=O)Nc4ccc(OC(C)C)cc4)CC3)ncnc2cc1OCCCN1CCCCC1	cell-free assay	0.5 µM	remaining signal	101%
CN([C@@H]1CCc2c(CC(=O)O)c3cc(S(C)(=O)=O)ccc3n2C1)S(=O)(=O)c1ccc(F)cc1	cell-free assay, competition with immobilised ligand	1 µM	remaining binding	100%
